# Shown are actives, neighbours in structure and some others; about 1.5% of the full set was active somewhere.
# HCV core dimer = HCV core protein dimerization inhibition. AID 1899. hit rate 0.33% among 300,000. TR-FRET GST/Flag-core106 dimerization, 1536-well. inhibition, % at 5 µM;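 active means inhibition above the mean of all tested compounds plus 3 SD, set per screening campaign, cut at about 45% in these data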
#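 Test system: GST/Flag-tagged HCV core106 proteins; Medium: KF-containing HEPES buffer, pH 7.45, DTT, CHAPS, BSA; Times: compound-protein-antibody incubation 4 h at 22.5 °C; Detection: TR-FRET 671 and 617 nm emission; Benchmarks: wells lacking GST-core106 and wells with excess unlabelled core106.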
# MEX-5 binding = C. elegans MEX-5 TCR-2 RNA binding activity. MEX-5/FITC-TCR2 RNA binding, fluorescence polarization; active compounds read low. activity score (negative = inhibition of binding), % at 10 µM. hit rate 0.38% among 300,000. AID 1832;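 active means inhibition past about -25% in most replicates, and total fluorescence under double the plate's negative control median, limit read from the data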;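 further: 0% = DMSO and -100% = 5 µM competing unlabeled TCR2 RNA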
# Target sequence (Q9XUB2 whole entry, looked up): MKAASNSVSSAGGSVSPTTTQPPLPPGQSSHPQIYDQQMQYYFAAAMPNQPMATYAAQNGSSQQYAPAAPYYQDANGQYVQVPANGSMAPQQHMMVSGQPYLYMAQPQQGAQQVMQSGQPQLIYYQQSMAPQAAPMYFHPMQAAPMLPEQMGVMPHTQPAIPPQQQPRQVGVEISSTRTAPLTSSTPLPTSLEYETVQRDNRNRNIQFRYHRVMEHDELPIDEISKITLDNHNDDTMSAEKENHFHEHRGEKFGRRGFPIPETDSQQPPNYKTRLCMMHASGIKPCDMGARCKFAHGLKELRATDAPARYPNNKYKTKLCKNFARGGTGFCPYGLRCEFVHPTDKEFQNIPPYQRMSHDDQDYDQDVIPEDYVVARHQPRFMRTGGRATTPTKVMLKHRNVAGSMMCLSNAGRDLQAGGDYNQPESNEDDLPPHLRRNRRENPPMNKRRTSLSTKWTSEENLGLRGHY
# NRP1-CendR mod = modulators of CendR peptide binding to human neuropilin-1; FAM-RPARPAR peptide binding to NRP-1, fluorescence polarization; O14786; inhibition, % at 25 µM; hit rate 0.85% among 360,000;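 active means inhibition or corrected inhibition above about 18%, plus a signal ratio from 0.5 to 1.5, limit read from the data, passing the limit was not always enough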
# FID counter = displaces DNA intercalator in HCV helicase counter-screen | DNA fluorescent intercalator displacement, fluorescence | inhibition, % at 7.9 µM | hit rate 0.17% among 290,000 | AID 1845; in the data active means inhibition above about 37%;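 further: 0% = vehicle and 100% = reference compound; higher means more ethidium bromide displaced from hairpin DNA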
# Starred values were filed as active, the others as inactive; / = not tested or not shown.
SMILES,HCV core dimer,MEX-5 binding,NRP1-CendR mod,FID counter
CCCSc1ccc(C(=O)Nc2ccc(Cl)cc2)cn1,1.5,-0.4,28.0*,1.0
COc1ccc(Cl)cc1Cn1c(C)c(C(=O)NCc2ccccc2C(F)(F)F)sc1=O,/,/,-18.9,/
COc1cc(N2Cc3ccccc3C2)ccc1C=O,46.2*,1.1,-2.5,-5.4
C=C1C[C@@H]2C[C@@H]2CN(S(=O)(=O)c2ccc(C)cc2)[C@@H]1COCc1ccccc1,/,/,2.2,/
Cc1cc(C(=O)N/N=C/c2ccc(C)s2)n[nH]1,-4.5,0.2,18.4*,-3.9
Cc1ccccc1Nc1ccc2nonc2c1[N+](=O)[O-],/,0.8,-3.2,2.8
Cn1c(=O)c2cc(NC(=O)NCc3ccc(F)cc3)ccc2n1Cc1cccc(C(F)(F)F)c1,/,/,-11.1,/
CSc1nnc(N2C(=O)C(O)=C(C(=O)c3ccco3)C2c2ccccc2F)s1 (stereo unspecified),-7.3,2.0,-8.2,-16.1
COc1ccc(CNCCC(c2ccc(F)cc2)c2ccc(OC(C)C)cc2)cc1OC (stereo unspecified),-1.8,2.3,-6.7,37.8*
CCc1cc2c(=O)c(-c3nc4ccccc4n3C)coc2c(CN2CCN(C)CC2)c1O,4.4,-0.4,22.1*,-3.0
CCOC(=O)C1CCCN(C(=O)c2cccnc2Oc2ccccc2)CC1 (stereo unspecified),/,/,-11.8,/
C=CCC1NS(=O)(=O)OCC1NC(=O)OCC(Cl)(Cl)Cl (stereo unspecified),-3.5,0.6,17.9,-5.5
Cc1ccc(OC(C)C(=O)Nc2ccccc2C(=O)N2CCN(C)CC2)cc1 (stereo unspecified),6.5,-1.4,19.9*,-1.4
O=C(CNC(=O)c1cccc(-n2cccc2)c1)Nc1ccccc1Br,/,/,-5.8,/
Cc1cc(C)n(CC2CC(=O)N(c3cc(Cl)cc(Cl)c3)C2=O)n1 (stereo unspecified),-1.7,1.4,-5.7,-10.0
COc1ccccc1OCCn1nc2ccccc2c1OC,/,/,10.3,/
CC1(C)OC(=O)C2=C(C[C@@H](CCc3ccccc3)O[C@H]2CCc2cccc(Cl)c2)O1,/,/,6.4,/
O=C(c1coc(=O)c(Br)c1)N1CCCc2ccccc21,37.7,-27.3*,-30.2,-1.9
Cc1ccc(NC(=O)CSCC(=O)N(C)Cc2c(F)cccc2Cl)cc1,/,/,0.0,/
CCCN1CCN(CCCNC(=S)Nc2ccc3nc(N4CCN(CC)CC4)cc(C)c3c2)CC1,-1.8,2.2,5.1,36.7*
FC(F)(F)c1ccccc1Cc1c(-c2ccccc2)nc2ccc(Br)cn12,/,/,-12.9,/
O=C(O)CN1C(=O)/C(=C\c2cn(-c3ccccc3)nc2-c2ccccc2)SC1=S,16.1,-1.3,-72.8,6.9
COc1cc(CNC(C)(C)CO)cc(Br)c1OCc1ccc(Cl)cc1,-20.5,1.3,29.8*,27.9
O=C(CCn1c(=O)c2cccn2c2cccnc21)NCCCN1CCN(c2ccc(F)cc2)CC1,/,/,1.2,/
COc1ccc(-c2cc(NC(C)=O)c3ncc(-c4ccc(F)cc4)n3c2)cc1OC,/,/,-18.6,/
SMILES,HCV core dimer,MEX-5 binding,NRP1-CendR mod,FID counter
Cc1ccc(S(=O)(=O)NCc2ccc(C(=O)NCCN(Cc3ccccc3)C(C)C)cc2)cc1,-3.6,0.1,-2.6,38.9*
O=c1[nH]c(/C=C\c2ccc(O)c(O)c2)nc(O)c1[N+](=O)[O-],/,-29.7*,30.2,-2.1
CCOC(=O)Cc1csc(NC(=O)Nc2ccc(Cl)cc2)n1,-0.3,1.8,26.4*,-13.9
Cc1ccc(-c2cc(C(=O)N3CCOCC3)c3ccccc3n2)o1,/,/,1.9,/
CCN(CC)CCNC(=O)c1ccc(NC(=O)c2ccc(COc3ccccc3)cc2)cc1,/,1.0,16.6,38.2*
COc1ccc(-c2csc(NC(CO)c3nc4ccccc4n3CCCO)n2)cc1 (stereo unspecified),-11.5,1.9,26.1*,/
Cc1cc(C=C2C(=O)CCCC2=O)c(C)n1-c1ccccc1,55.1*,0.8,-11.4,-14.9
CCCNC(=O)c1cc(C2CCCCN2C(=O)c2cc(F)ccc2C)on1 (stereo unspecified),/,/,-5.1,/
COC(=O)c1cccc(NC(=S)NCc2ccc(F)cc2)c1,-2.1,0.3,46.0*,2.3
CCOC(=O)C1=C(C)NC2=C(C(=O)CCC2)C1c1cccnc1 (stereo unspecified),-4.2,-2.0,3.7,-1.0
CCOC(=O)C(=Cc1ccc(-c2ccsc2C(=O)OC)o1)C(=O)OCC,3.4,-1.3,4.2,-12.5
CC(=O)NC(C)(c1ccccc1)c1nc(-c2ccc(F)c(Cl)c2)cs1 (stereo unspecified),/,/,4.1,/

# From PubChem
